Measured values reported in ChEMBL document CHEMBL4257484, “Membrane-active antimicrobial poly(amino-modified alkyl) β-cyclodextrins synthesized via click reactions” (Medchemcomm, 2018).
In brackets after ≈: the same amount, converted by molar mass. Bridge positions count the residues as written; N and C are the ends. Square brackets hold non-standard residues; d marks the D form. Peptide text beside a SMILES is read from it. * marks the point of attachment. Octanoyl(6-Me) = CCC(C)CCCCC(=O)*; Orn = NCCC[C@H](N)C(=O)O; Dab = NCC[C@H](N)C(=O)O

Key:
Salmonella typhimurium = assay: Antibacterial activity against drug-sensitive Salmonella typhimurium LT2 after 20 hrs by liquid microdilution method; assay type: functional, Salmonella enterica subsp. enterica serovar Typhimurium; conditions: Salmonella enterica, LT2, 20 h
Method in brief: (§1)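 Two-fold serial dilutions of compound in Mueller–Hinton broth, inoculated with 1 × 10^4 cells and cultured at 37 °C for 20 h in microtiter wells.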

Staphylococcus aureus [1] = assay: Antibacterial activity against methicillin-sensitive Staphylococcus aureus FDA 209P after 20 hrs by liquid microdilution method; assay type: functional; method in brief: as §1
Enterococcus faecalis [2] = assay: Antibacterial activity against drug-resistant Enterococcus faecalis MS29030 after 18 to 20 hrs by agar dilution method; assay type: functional
Method in brief: (§2)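 Agar dilution per CLSI. Overnight broth cultures were diluted 100-fold, and one loopful (about 10^5 to 10^4 CFU) was spotted onto agar plates containing the CD. Growth was scored after 18–20 h at 37 °C. MIC values are in µM.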

Pseudomonas aeruginosa = assay: Antibacterial activity against drug-sensitive Pseudomonas aeruginosa PAO1 after 20 hrs by liquid microdilution method; assay type: functional; conditions: PAO1, 20 h; method in brief: as §1
[3] = Hemolytic activity in rabbit RBC at 5 uM after 20 mins relative to control; assay type: ADME, cell-based, Oryctolagus cuniculus, Erythrocyte; conditions: rabbit red blood cells (erythrocytes), read-out: Activity
Method in brief: (§3)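 Rabbit erythrocytes suspended in 150 mM NaCl/10 mM Hepes-NaOH, pH 7.4, at 0.5% hematocrit (final) and incubated with compound at 37 °C. The table footnote gives 20 min; the methods section gives 30 min. Hemolysis was read as absorbance at 540 nm, with 50 µM lysolecithin defining 100% hemolysis.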

Streptococcus agalactiae = assay: Antibacterial activity against drug-resistant Streptococcus agalactiae B1 after 18 to 20 hrs by agar dilution method; assay type: functional; method in brief: as §2
[4] = Hemolytic activity in rabbit RBC at 20 uM after 20 mins relative to control; assay type: ADME, cell-based, Oryctolagus cuniculus, Erythrocyte; conditions: rabbit red blood cells (erythrocytes), read-out: Activity; method in brief: as §3
Enterococcus faecium = assay: Antibacterial activity against drug-resistant Enterococcus faecium MS29120 after 18 to 20 hrs by agar dilution method; assay type: functional; method in brief: as §2
Enterococcus faecalis [5] = assay: Antibacterial activity against vancomycin-resistant Enterococcus faecalis MS29016 after 18 to 20 hrs by agar dilution method; assay type: functional; method in brief: as §2
[6] = Hemolytic activity in rabbit RBC at 50 uM after 20 mins relative to control; assay type: ADME, cell-based, Oryctolagus cuniculus, Erythrocyte; conditions: rabbit red blood cells (erythrocytes), read-out: Activity; method in brief: as §3
Escherichia coli = assay: Antibacterial activity against drug-sensitive Escherichia coli K-12 W3110 after 20 hrs by liquid microdilution method; assay type: functional; conditions: K-12 substr. W3110, 20 h; method in brief: as §1
[7] = Hemolytic activity in rabbit RBC at 10 uM after 20 mins relative to control; assay type: ADME, cell-based, Oryctolagus cuniculus, Erythrocyte; conditions: rabbit red blood cells (erythrocytes), read-out: Activity; method in brief: as §3
[8] = Hemolytic activity in rabbit RBC at 1 uM after 20 mins relative to control; assay type: ADME, cell-based, Oryctolagus cuniculus, Erythrocyte; conditions: rabbit red blood cells (erythrocytes), read-out: Activity; method in brief: as §3
[9] = Lipophilicity, log P of the compound; assay type: physicochemical; conditions: octanol/water
[10] = Hemolytic activity in rabbit RBC at 2 uM after 20 mins relative to control; assay type: ADME, cell-based, Oryctolagus cuniculus, Erythrocyte; conditions: rabbit red blood cells (erythrocytes), read-out: Activity; method in brief: as §3
Staphylococcus aureus [11] = assay: Antibacterial activity against methicillin-resistant Staphylococcus aureus MS29202 after 18 to 20 hrs by agar dilution method; assay type: functional; method in brief: as §2
Bacillus subtilis = assay: Antibacterial activity against drug-sensitive Bacillus subtilis 168 after 20 hrs by liquid microdilution method; assay type: functional; conditions: subsp. subtilis str. 168, 20 h; method in brief: as §1

Row | SMILES | MIC (Salmonella typhimurium) | MIC (Staphylococcus aureus [1]) | MIC (Enterococcus faecalis [2]) | MIC (Pseudomonas aeruginosa) | hemolysis at 20 min, 5 µM [3] | MIC (Streptococcus agalactiae) | hemolysis at 20 min, 20 µM [4] | MIC (Enterococcus faecium) | MIC (Enterococcus faecalis [5]) | hemolysis at 20 min, 50 µM [6] | MIC (Escherichia coli) | hemolysis at 20 min, 10 µM [7] | hemolysis at 20 min, 1 µM [8] | logP [9] | hemolysis at 20 min, 2 µM [10] | MIC (Staphylococcus aureus [11]) | MIC (Bacillus subtilis)
1 | O[C@@H]1[C@@H](O)[C@H]2O[C@H]3[C@H](O)[C@@H](O)[C@@H](O[C@H]4[C@H](O)[C@@H](O)[C@@H](O[C@H]5[C@H](O)[C@@H](O)[C@@H](O[C@H]6[C@H](O)[C@@H](O)[C@@H](O[C@H]7[C@H](O)[C@@H](O)[C@@H](O[C@H]8[C@H](O)[C@@H](O)[C@@H](O[C@@H]1[C@@H](Cn1cc(CNCC9CCCC9)nn1)O2)O[C@@H]8Cn1cc(CNCC2CCCC2)nn1)O[C@@H]7Cn1cc(CNCC2CCCC2)nn1)O[C@@H]6Cn1cc(CNCC2CCCC2)nn1)O[C@@H]5Cn1cc(CNCC2CCCC2)nn1)O[C@@H]4Cn1cc(CNCC2CCCC2)nn1)O[C@@H]3Cn1cc(CNCC2CCCC2)nn1 | > 42 µM | 1 to 5 µM (≈ 2.27 to 11.4 µg/mL) | > 42 µM | > 42 µM | 1% | 10 µM (≈ 22.7 µg/mL) | 2% | 21 µM (≈ 47.7 µg/mL) | > 42 µM | 8% | 21 µM (≈ 47.7 µg/mL) | 1% | 2% | -0.58 | 1% | 21 µM (≈ 47.7 µg/mL) | 21 µM (≈ 47.7 µg/mL)
2 | O[C@@H]1[C@@H](O)[C@H]2O[C@H]3[C@H](O)[C@@H](O)[C@@H](O[C@H]4[C@H](O)[C@@H](O)[C@@H](O[C@H]5[C@H](O)[C@@H](O)[C@@H](O[C@H]6[C@H](O)[C@@H](O)[C@@H](O[C@H]7[C@H](O)[C@@H](O)[C@@H](O[C@H]8[C@H](O)[C@@H](O)[C@@H](O[C@@H]1[C@@H](Cn1cc(CNCCc9ccccc9)nn1)O2)O[C@@H]8Cn1cc(CNCCc2ccccc2)nn1)O[C@@H]7Cn1cc(CNCCc2ccccc2)nn1)O[C@@H]6Cn1cc(CNCCc2ccccc2)nn1)O[C@@H]5Cn1cc(CNCCc2ccccc2)nn1)O[C@@H]4Cn1cc(CNCCc2ccccc2)nn1)O[C@@H]3Cn1cc(CNCCc2ccccc2)nn1 | 10 µM (≈ 24.2 µg/mL) | 3 to 5 µM (≈ 7.27 to 12.1 µg/mL) | 40 µM (≈ 97 µg/mL) | 10 µM (≈ 24.2 µg/mL) | 7% | 10 µM (≈ 24.2 µg/mL) | 23% | 20 µM (≈ 48.5 µg/mL) | 40 µM (≈ 97 µg/mL) | 40% | 10 µM (≈ 24.2 µg/mL) | 12% | 3% | -0.13 | 3% | 20 µM (≈ 48.5 µg/mL) | 3 µM (≈ 7.27 µg/mL)
3 | CC(C)CCNCc1cn(C[C@H]2O[C@@H]3O[C@H]4[C@H](O)[C@@H](O)[C@@H](O[C@H]5[C@H](O)[C@@H](O)[C@@H](O[C@H]6[C@H](O)[C@@H](O)[C@@H](O[C@H]7[C@H](O)[C@@H](O)[C@@H](O[C@H]8[C@H](O)[C@@H](O)[C@@H](O[C@H]9[C@H](O)[C@@H](O)[C@@H](O[C@H]2[C@H](O)[C@H]3O)O[C@@H]9Cn2cc(CNCCC(C)C)nn2)O[C@@H]8Cn2cc(CNCCC(C)C)nn2)O[C@@H]7Cn2cc(CNCCC(C)C)nn2)O[C@@H]6Cn2cc(CNCCC(C)C)nn2)O[C@@H]5Cn2cc(CNCCC(C)C)nn2)O[C@@H]4Cn2cc(CNCCC(C)C)nn2)nn1 | > 43 µM | 3 to 5 µM (≈ 6.56 to 10.9 µg/mL) | > 43 µM | > 43 µM | 0% | 11 µM (≈ 24.1 µg/mL) | 0% | 21 µM (≈ 45.9 µg/mL) | > 43 µM | 0% | > 43 µM | 0% | 0% | -0.57 | 0% | 21 µM (≈ 45.9 µg/mL) | 1 µM (≈ 2.19 µg/mL)
4 | CCC(C)CCCCC(=O)N[C@@H](CCN)C(=O)N[C@H](C(=O)N[C@@H](CCN)C(=O)N[C@H]1CCNC(=O)[C@H]([C@@H](C)O)NC(=O)[C@H](CCN)NC(=O)[C@H](CCN)NC(=O)[C@H](CC(C)C)NC(=O)[C@@H](Cc2ccccc2)NC(=O)[C@H](CCN)NC1=O)[C@@H](C)O (stereo partly drawn) ({Octanoyl(6-Me)}-[Dab]T[Dab][Dab][Dab][dF]L[Dab][Dab]T; lactam 4-C) | 1 µM (≈ 1.2 µg/mL) | 23 µM (≈ 27.7 µg/mL) |  | 1 µM (≈ 1.2 µg/mL) |  |  |  |  |  |  | 1 µM (≈ 1.2 µg/mL) |  |  |  |  |  | 6 µM (≈ 7.22 µg/mL)
5 | O[C@@H]1[C@@H](O)[C@H]2O[C@H]3[C@H](O)[C@@H](O)[C@@H](O[C@H]4[C@H](O)[C@@H](O)[C@@H](O[C@H]5[C@H](O)[C@@H](O)[C@@H](O[C@H]6[C@H](O)[C@@H](O)[C@@H](O[C@H]7[C@H](O)[C@@H](O)[C@@H](O[C@H]8[C@H](O)[C@@H](O)[C@@H](O[C@@H]1[C@@H](Cn1cc(CNCc9ccccc9)nn1)O2)O[C@@H]8Cn1cc(CNCc2ccccc2)nn1)O[C@@H]7Cn1cc(CNCc2ccccc2)nn1)O[C@@H]6Cn1cc(CNCc2ccccc2)nn1)O[C@@H]5Cn1cc(CNCc2ccccc2)nn1)O[C@@H]4Cn1cc(CNCc2ccccc2)nn1)O[C@@H]3Cn1cc(CNCc2ccccc2)nn1 | 21 µM (≈ 48.9 µg/mL) | 5 µM (≈ 11.6 µg/mL) | > 41 µM | 21 µM (≈ 48.9 µg/mL) | 4% | 21 µM (≈ 48.9 µg/mL) | 3% | 41 µM (≈ 95.4 µg/mL) | 41 µM (≈ 95.4 µg/mL) | 11% | 21 µM (≈ 48.9 µg/mL) | 2% | 2% | -0.26 | 4% | 41 µM (≈ 95.4 µg/mL) | 5 µM (≈ 11.6 µg/mL)
6 | CC(C)C[C@@H]1NC(=O)[C@H](CCCN)NC(=O)[C@H](C(C)C)NC(=O)[C@@H]2CCCN2C(=O)[C@@H](Cc2ccccc2)NC(=O)[C@H](CC(C)C)NC(=O)[C@H](CCCN)NC(=O)[C@H](C(C)C)NC(=O)[C@@H]2CCCN2C(=O)[C@@H](Cc2ccccc2)NC1=O (cyclo(V[Orn]L[dF]PV[Orn]L[dF]P)) |  | 7 µM (≈ 7.99 µg/mL) |  | 56 µM (≈ 63.9 µg/mL) |  |  |  |  |  |  | 28 µM (≈ 32 µg/mL) |  |  |  |  |  | 
7 | O[C@@H]1[C@@H](O)[C@H]2O[C@H]3[C@H](O)[C@@H](O)[C@@H](O[C@H]4[C@H](O)[C@@H](O)[C@@H](O[C@H]5[C@H](O)[C@@H](O)[C@@H](O[C@H]6[C@H](O)[C@@H](O)[C@@H](O[C@H]7[C@H](O)[C@@H](O)[C@@H](O[C@H]8[C@H](O)[C@@H](O)[C@@H](O[C@@H]1[C@@H](Cn1cc(CNCC9CC9)nn1)O2)O[C@@H]8Cn1cc(CNCC2CC2)nn1)O[C@@H]7Cn1cc(CNCC2CC2)nn1)O[C@@H]6Cn1cc(CNCC2CC2)nn1)O[C@@H]5Cn1cc(CNCC2CC2)nn1)O[C@@H]4Cn1cc(CNCC2CC2)nn1)O[C@@H]3Cn1cc(CNCC2CC2)nn1 | > 45 µM | > 45 µM |  | > 45 µM | 0% |  | 0% |  |  | 0% | > 45 µM | 0% | 0% | -1.4 | 0% |  | > 45 µM
